In all, about 290,000 compounds went through this assay and about 1,600 (0.55%) were called active. The list comes from a sample in which actives are over-represented; it also holds similar structures and randomly drawn compounds. Unmarked numbers belong to inactive results.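 The calls were made as follows: active = inhibition above the mean of all tested compounds plus 3 SD, set per campaign (cut at about 35% in these data); inactive = the rest.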
test system: Hepatitis C virus NS3 helicase; test: inhibitors of HCV NS3 helicase, primary screen, biochemical, Cy5 molecular beacon fluorescence (AID 1800); settings: NS3 helicase DNA unwinding, at 10.9 µM, stronger effect = higher value;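 also: 0% = DMSO wells and 100% = thioflavine S control wells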
Summary of the method: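 Test system: hepatitis C virus NS3 helicase domain fragment enzyme. Also added: annealed dual-labelled DNA beacon duplex, ATP-started. Timing: 60 min unwinding reaction at 25 °C after ATP addition. Technique: Cy5 fluorescence. Measure: % inhibition of unwinding.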

SMILES | inhibition
COc1ccc(-n2ncc3c(SCC(=O)NNC(C)=O)ncnc32)cc1 | 5.53%
O=C(NNc1ccccn1)c1ccc(Cl)nc1 | -0.49%
Cc1nc2nc(SCC(=O)NCc3ccco3)nn2c(C)c1Cc1ccccc1 | 2.25%
COCCNC(=O)Nc1ccc2nc(-c3ccco3)c(-c3ccco3)nc2c1 | 42.2% (active)
CCOc1cc(-c2noc(CCCC(=O)NC3CCCCC3)n2)ccc1OC | -0.34%
O=c1[nH]c(SCc2ccccc2)nnc1-c1ccccc1 | 35.9%
CC(C)(COC(=O)Nc1ccccc1)COC(=O)Nc1ccccc1 | -7.99%
O=C(C1=C(O)C(=O)N(Cc2ccccc2)C1c1ccco1)c1ccco1 (centres undefined) | 17.3%
COc1ccc(Cl)cc1NC(=O)CN(C)C(=O)CCCc1c[nH]c2ccccc12 | -11.3%
C=CCn1c(=NC(=O)c2cccs2)sc2cc(NC(C)=O)ccc21 | -8.84%
CN(CC1CCCO1)S(=O)(=O)c1ccc(C(=O)Nc2ccc([N+](=O)[O-])cc2)cc1 (centres undefined) | -4.51%
CCCCn1c(O)c(N=NC(=O)Cn2c(C(F)(F)F)nc3ccccc32)c2ccccc21 | 0.68%
COCn1c(C(O)c2ccccc2)cc2ccccc21 (centres undefined) | -4.17%
COC(=O)COc1ccc2c(c1C)O/C(=C\c1ccco1)C2=O | 90.2% (active)
CC(=O)Nc1ccc(Nc2c3ccccc3nc3ccccc23)cc1 | 38.4% (active)
CCCN1CCn2c3c(c4cc(Br)ccc42)CCCC31 (centres undefined) | -17.6%
O=C1c2ccccc2S(=O)(=O)N1Cc1c(F)cccc1Cl | 0.54%
O=C(NCc1ccccn1)c1ccc2nc(-c3ccco3)c(-c3ccco3)nc2c1 | 31.3%
Cc1ccc(/C=C/C(=O)Nc2ccc([N+](=O)[O-])c(NC(=O)/C=C/c3ccc(C)o3)c2)o1 | 46.7% (active)
O=C(N/N=C/c1ccco1)c1csc2c1CCCC2 | 42.9% (active)
Cc1cccc(NC(=O)CCn2c(=O)oc3ccccc32)c1 | -6.84%
COc1cccc(C(=O)CC(=O)C(=O)Nc2ccc([N+](=O)[O-])cc2C)c1 | 37.6% (active)
Cc1cc2c(cc1C)N(C(=O)CN1C(=O)c3ccccc3C1=O)C(C)(C)c1ssc(=S)c1-2 | -5.01%

SMILES | inhibition
COc1ccc(/C=C/C(=O)c2ccc(OC)cc2O)cc1 | -6.12%
Cc1cc(O)c(C(=O)/C=C/c2c(F)c(F)c(F)c(F)c2F)c(=O)o1 | 53.7% (active)
Cc1ccc(C(=O)O)cc1-c1ccc(/C=C2\SC(=O)N(CC(=O)Nc3ccc4c(c3)OCO4)C2=O)o1 | 46.3% (active)
CCOC(=O)C1=C(O)/C(=C/c2cc(C)n(-c3ccccc3)c2C)N=C1C | 46.3% (active)
COc1ccc(/C=C/C(=O)c2cc(Br)ccc(=O)c2O)cc1 | 45.2% (active)
COC(=O)C1=C(O)/C(=C/c2ccc(OCC(=O)Nc3ccccc3)cc2)N=C1C | -4.57%
CCOc1ccc2sc(NS(=O)(=O)c3ccc(N)cc3)nc2c1 | -15.8%
COC(OC)c1ccnc(SCc2ccccc2Cl)n1 | -11.3%
CC(Oc1ccccc1)C(=O)Nc1oc(-c2ccco2)c(-c2ccco2)c1C#N (centres undefined) | 52.5% (active)
COc1ccc(CC(=O)N/N=C(\C)c2ccccn2)cc1 | 8.79%
O=C(CN1CCN(c2ccc(O)cc2)CC1)Nc1cc(S(=O)(=O)N2CCOCC2)ccc1Cl | 13.6%
O=C(O)C(c1ccccc1)N1C(=O)/C(=C\c2ccc(-c3cccc(Cl)c3)o2)SC1=S (centres undefined) | 8.54%
Brc1ccc(CSc2ccc(-c3ccco3)nn2)cc1 | 3.25%
Cc1ccccc1CCNC(=O)C1CCC(=O)N(Cc2ccc(Cl)cc2)C1 (centres undefined) | -13.2%
COc1ccc(/C=C(/NC(=O)c2ccccc2)C(=O)Nc2cccc(C(=O)O)c2)cc1 | 3.56%
Cc1cccc(NC(=O)c2sc3nc4c(c(-c5ccco5)c3c2N)CCC4)c1 | 93% (active)
COc1ccc(Cn2c(-c3ccc(Cl)cc3)c[n+]3ccccc23)cc1 | -35.9%
S=C(NCCc1ccccc1)N1CCCCC1 | 40.9% (active)
NC(=O)c1nsc(C(=O)N(CCCN2CCOCC2)C(C(=O)NC2CCCCC2)c2ccc(Cl)cc2)c1N (centres undefined) | 13.6%
O=C(Oc1ccc([N+](=O)[O-])cc1)c1ccc(Cl)c(S(=O)(=O)N2CCCCC2)c1 | 7.15%
O=C(c1cnc(Cl)c(Cl)c1)N1CCN(S(=O)(=O)c2ccc(F)cc2)CC1 | 5.16%
CCOC(=O)c1c(-c2ccccc2)oc2cc(Br)c(O)c(C=O)c12 | 63.8% (active)
COC(=O)C1=C(C)N(C(C)c2ccccc2)C(=O)/C1=C\c1ccco1 (centres undefined) | 20.9%

SMILES | inhibition
COc1ccc(/C=N/OCc2ccccc2C#N)c(OC)c1 | -11.6%
O=C1/C(=C\c2ccsc2)NC(=S)N1c1ccccc1 | 11%
CC(=O)Nc1ccc(NC(=O)CSc2ncnc3c2cnn3Cc2ccccc2)cc1 | -5.31%
COc1ccc(NC(=O)CSc2ccc(-c3ccco3)nn2)c(OC)c1 | 36.8% (active)
Cc1ccc(N=Cc2c(O)cc(C)oc2=O)c(C)c1 | -4.71%
COc1ccc(C(=O)/C=C/c2ccc(OC3CSC3)cc2)cc1 | -2.94%
CCOc1ccc(C2C(C#N)=C(N)N(N(C)C)C3=C2C(=O)CCC3)cc1 (centres undefined) | 6.79%
Cc1cc(S(=O)(=O)N2CCOCC2)ccc1OCC(=O)N1CCOCC1 | -4.99%
Nc1ccc2nc3c(=O)[nH]c(=S)[nH]c3nc2c1 | 80.4% (active)
CCc1nnc(NC(=O)/C=C/c2ccc(C)o2)s1 | 8.82%
N#C/C=C(/c1ccc(F)cc1)N1CCOCC1 | 40.5% (active)
COc1ccc(C)cc1-n1nnnc1SCC(=O)c1cc(C)n(Cc2ccco2)c1C | 52.1% (active)
CC(C)C(=O)Nc1oc(-c2ccccc2)cc1C#N | 2.07%
Cc1nn(CC(=O)Nc2ccc(F)cc2)c(=O)c2ccccc12 | 17.6%
CCOC(=O)c1c(N)nn(C(=O)c2ccccc2)c1-c1ccccc1 | -7.63%
CC1(C)NC(=O)N(CCCCSc2ccc(Cl)cc2)C1=O | -1.4%
Cc1ccc(-c2n[nH]c(=S)n2/N=C/c2cc3c(cc2[N+](=O)[O-])OCO3)cc1 | 8.58%
Cc1ccc(Nc2nnc(SCC(=O)c3cc4ccccc4o3)s2)cc1C | 13.9%
CCN(CC)C(=O)COc1coc(CN2CCN(Cc3ccccc3)CC2)cc1=O | -0.99%
Cc1cc(C(=O)COC(=O)CNC(=O)c2ccc(F)cc2)c(C)n1Cc1ccco1 | 10%
Cc1[nH]n(-c2cccc(Cl)c2)c(=O)c1-c1ccc(Cl)cc1 | 1.96%
CS(=O)(=O)N1CCc2cc(C(=O)Nc3ccccc3Br)ccc21 | 5.96%
COCC(C)n1c(C)cc(C(=O)COc2ccc(C)nc2[N+](=O)[O-])c1C (centres undefined) | 2.44%

SMILES | inhibition
COc1ccc(C(=O)N(C)CC(O)c2ccccc2)cc1OC1CCN(C(C)=O)CC1 (centres undefined) | 32.3%
O=C(CSc1ccc(-c2ccco2)nn1)Nc1cccc(F)c1 | 20.3%
CCCCOC(=O)Nc1nnc(CC(=O)NCc2ccccc2)s1 | 8.31%
Cc1ccc(C(=O)CSc2ccccc2C(=O)O)cc1 | 2.55%
COc1ccc(C(=O)C2CCCN(C(=O)c3ccc(OC)o3)C2)c(C)c1 (centres undefined) | -2.85%
CCSc1nsc(NC(=O)Nc2ccccc2OC)n1 | -3.36%
CC(C)c1ccc(Nc2nnc(SCC(=O)c3nnc(-c4ccccc4)o3)s2)cc1 | 42.3% (active)
C/C(=C\c1ccco1)C1Nc2cccc3cccc(c23)N1 | 15%
O=C(CCc1ccccc1F)N1CCN(c2ccccc2)CC1 | 8.51%
CN(c1ccccc1)S(=O)(=O)c1ccc(C(=O)NCCc2ccccc2)cc1 | -7.81%
CC(=O)Oc1cccc(N2C(=O)C3CC=C(Cl)CC3C2=O)c1 (centres undefined) | 6.02%
Cc1ccc(-n2nc3c(=O)n(C(C)C(=O)NCc4ccc5c(c4)OCO5)nc(C)c3c2C)cc1 (centres undefined) | 4.33%
Cc1cs/c(=N\N=C\c2ccc(O)cc2)n1Cc1ccco1 | 3.43%
CC(=O)N(C)c1ccc(NC(=O)C(F)(F)F)cc1 | -2.62%
COc1cc(C(=O)Nc2oc(-c3ccccc3)c(-c3ccccc3)c2C#N)cc(OC)c1OC | -0.57%
CCOC(=O)c1nnn(-c2nonc2OC)c1-c1ccccc1 | 5.43%
Cc1cc(N2C(=O)C(=O)/C(=C(/O)c3ccc(Cl)cc3)C2c2cccc(Br)c2)no1 (centres undefined) | 24.4%
O=S(=O)(NCc1ccc(Cl)cc1Cl)c1cccs1 | 7.61%
O=C(O)c1cc(S(=O)(=O)NC2CCCc3ccccc32)ccc1O (centres undefined) | 7.44%
Cc1cccc(NC(=O)c2ccc3c(=O)n(CC4CCCO4)c(=S)[nH]c3c2)c1 (centres undefined) | -9.4%

Source: PubChem BioAssay AID1800 (The Scripps Research Institute Molecular Screening Center, 2009)
